Assay [1] deals with Sigma non-opioid intracellular receptor 1 (Cavia porcellus, UniProt Q60492). Kind of assay: Displacement of [3H]-(+)-pentazocine from sigma 1 receptor in guinea pig brain membranes after 2 hrs by scintillation counting. It counts as cell membranes, Membrane.
Assay [2] is described as follows: Displacement of [3H]di-o-tolylgluanidine from sigma 2 receptor in rat liver membranes at 1 uM after 2 hrs by scintillation counting. Particulars: Membrane. On the technique in general: Displacement assays read how much labelled ligand stays bound in the presence of the test substance.
Assay [3] is described as follows: Displacement of [3H]di-o-tolylgluanidine from sigma 2 receptor in rat liver membranes after 2 hrs by scintillation counting. It counts as cell membranes, Membrane. Put shortly: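 Rat liver membranes (sucrose homogenate; pellet held 30 min at room temperature in 50 mM TRIS pH 8.0; 100 µg protein) incubated with 3 nM [3H]DTG and test compound at 10^-10 to 10^-5 M, at room temperature for 120 min. […] Nonspecific binding with 10 µM DTG. Filtration, then scintillation counting. Duplicates. Ki by Cheng-Prusoff from IC50, mean ± SEM, n = 3.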

Assay [4] can be described thus: Selectivity ratio of Ki for sigma 2 receptor in rat liver membranes to Ki for sigma 1 receptor in guinea pig brain membranes. It counts as cell membranes.
For assay [5], the species on record is Mus musculus. Kind of assay: Analgesic activity in mouse by acetic acid writhing test. The format is functional. A general note: An intraperitoneal irritant provokes the stretching counted in writhing tests.
Assay [6] concerns the target Sigma non-opioid intracellular receptor 1 (Cavia porcellus) (UniProt Q60492). Briefly: Displacement of [3H]-(+)-pentazocine from sigma 1 receptor in guinea pig brain membranes at 1 uM after 2 hrs by scintillation counting. The format is cell membranes. Particulars: Membrane. Summed up:
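Guinea pig brain membranes (about 100 µg protein) incubated with 2 nM [3H]-(+)-pentazocine and 1 µM test compound in 50 mM TRIS pH 7.4 at 37 °C for 120 min. Filtered, then counted by scintillation. […] Result given as % inhibition of radioligand binding.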

The structures appear in SMILES notation. A value given as a limit tells only on which side of the number the result lay.

Broadly, the Ki is a measure of affinity in units of concentration, obtained from inhibition or displacement. For orientation: inhibition means the drop in the measured response relative to a control, in per cent. Lower therefore signals a response near the control. In general, ED50 refers to the midpoint of the dose-response relation. Higher therefore signals a need for a large dose.

Sigma non-opioid intracellular receptor 1, sequence (Q60492 whole entry): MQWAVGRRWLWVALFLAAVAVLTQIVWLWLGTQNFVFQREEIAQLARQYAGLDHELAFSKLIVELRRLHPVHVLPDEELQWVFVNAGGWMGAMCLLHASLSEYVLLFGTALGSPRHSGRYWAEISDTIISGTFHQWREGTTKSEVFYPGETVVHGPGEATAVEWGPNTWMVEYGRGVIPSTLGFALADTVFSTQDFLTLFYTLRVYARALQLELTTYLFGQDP
Sigma non-opioid intracellular receptor 1 (Cavia porcellus), sequence (Q60492 whole entry): as above

In turn, `COC(=O)C[C@@H]1Cc2ccccc2[C@H](CCN2CCCC2)O1` (racemic) yielded a Ki in assay [1] above 1 µM. In assay [2], this compound registered an inhibition of 0%.
Compound `COC(=O)C[C@@H]1Cc2ccccc2[C@H](CCN2CCCCC2)O1` (racemic) came in with a Ki in assay [1] of 0.519 µM. This counts as sub-micromolar.
Turning to `COC(=O)C[C@@H]1Cc2ccccc2[C@H](CCN2CCC(c3ccccc3)CC2)O1` (racemic), the figures for the Ki in assay [3] and in assay [1] were 0.107 µM and 0.038 µM, respectively. Further, in assay [4], the Ratio Ki was 2.8.
For `COC(=O)CC1Cc2ccccc2C2(CCN(CCCc3ccccc3)CC2)O1` (racemic), in that order: 0.61 µM, 0.039 µM and 15.
Take `CCCCCCCCN1CCC2(CC1)OC(CCO)Cc1ccccc12` (racemic): the values for the Ki in assay [3] and in assay [1] were 0.234 µM and 0.026 µM, respectively. For the same compound, the Ratio Ki in assay [4] was 9.
For `OCC[C@@H]1Cc2ccccc2[C@H](CCN2CCC(c3ccccc3)CC2)O1` (racemic), in that order: 0.02 µM, 0.052 µM and 0.4.
In assay [5], `CN1CCC2Cc3ccccc3C(C1)O2` (stereo not drawn) showed an ED50 of 20 mg/kg.
Compound `Cc1ccccc1NC(=N)Nc1ccccc1C` [DITOLYLGUANIDINE] gave a Ki in assay [3] of 0.0202 µM. That is a double-digit nanomolar value.
As to `OCC[C@@H]1Cc2ccccc2[C@H](CCN2CCCCC2)O1` (racemic), the inhibition in assay [6] worked out at 4%; in assay [2] it was 14%.
Take `CCCCN1CCC2(CC1)OC(CCO)Cc1ccccc12` (racemic): the Ki in assay [1] amounted to 0.06 µM. In assay [2], this compound displayed an inhibition of 13%.
In the case of `CCN1CCC2(CC1)OC(CCO)Cc1ccccc12` (racemic), the inhibition in assay [6] and in assay [2] was 0% in each case.
Regarding `OCCC1Cc2ccccc2C2(CCN(CCCc3ccccc3)CC2)O1` (racemic), the Ki turned out to be 0.617 µM in assay [3] and 0.02 µM in assay [1]. For the same compound, the Ratio Ki in assay [4] came to 30.
In assay [1], `OCCC1Cc2ccccc2C2(CCN(Cc3ccccc3)CC2)O1` (racemic) showed a Ki of 0.02 µM. For the same compound, in assay [2], the inhibition came to 0%.
With `COC(=O)C[C@@H]1Cc2ccccc2[C@H](CN2CCC(c3ccccc3)CC2)O1` (racemic), the values for the Ki in assay [3] and in assay [1] were 0.785 µM and 0.673 µM, respectively. In assay [4], the Ratio Ki was 1.2.
For the compound `COC(=O)C[C@@H]1Cc2ccccc2[C@H](CN2CCCCC2)O1` (racemic), the affinity in assay [1] corresponds to a Ki of 0.51 µM. Also, the inhibition in assay [2] came to 7%.

Values taken from ChEMBL document CHEMBL3826898, “Oxa-Pictet-Spengler reaction as key step in the synthesis of novel σ receptor ligands with 2-benzopyran structure” (Bioorg Med Chem, 2016).
